From ChEMBL document CHEMBL5344437, “Novel Drug Screening Assay for Acanthamoeba castellanii and the Anti-Amoebic Effect of Carbonic Anhydrase Inhibitors” (J Med Chem, 2024)
Calls of active or inactive are those of the source. The rule behind the calls is not given here.

Tests used:
Assay type in all cases: functional, organism-based
Acanthamoeba castellanii [1] = experiment: Anti-amoebic activity against Acanthamoeba castellanii ATCC 30010 trophozoites assessed as reduction in amoebic growth at 938 nM incubated for 24 to 72 hrs by crystal violet staining based assay; details: time 24-72 hrs
How it was run: (§1)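 Trophozoites scraped from an axenic PYG culture at +25 °C were plated at 1000 cells per well with an inhibitor dilution series in PYG medium, with a separate plate for each time point (24, 48, 72 h). Cells were fixed with methanol, stained with 0.1% crystal violet, dissolved in 10% acetic acid and read at 590 nm. Two experiments, 6–15 wells per concentration; unpaired t-test versus control at 72 h.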

Acanthamoeba castellanii [2] = experiment: Anti-amoebic activity against Acanthamoeba castellanii ATCC 30010 cyst assessed as reduction in cyst survival at 9.38 uM incubated for 24 to 72 hrs by crystal violet staining based assay; details: time 24-72 hrs
How it was run: (§2)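 Cyst survival: after 24, 48 or 72 h of inhibitor exposure of 1000 cells per well in PYG, the medium-inhibitor solution was moved to a new plate and topped up with fresh medium. It was then incubated 5 days at +25 °C so cysts could excyst. Wells were fixed with methanol, stained with 0.1% crystal violet, eluted with 10% acetic acid and read at 590 nm. Unpaired t-test versus control at 72 h.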

Acanthamoeba castellanii [3] = experiment: Anti-amoebic activity against Acanthamoeba castellanii ATCC 30010 cyst assessed as inhibition of excystation at 188 nM incubated for 72 hrs by crystal violet staining based assay
Acanthamoeba castellanii [4] = experiment: Anti-amoebic activity against Acanthamoeba castellanii ATCC 30010 trophozoites assessed as reduction in amoebic growth at 1 to 100 nM incubated for 24 to 72 hrs by crystal violet staining based assay; details: dose 1-100 nM, time 24-72 hrs; how it was run: as §1
Acanthamoeba castellanii [5] = experiment: Anti-amoebic activity against Acanthamoeba castellanii ATCC 30010 trophozoites assessed as reduction in amoebic growth at 1 to 100 uM incubated for 24 to 72 hrs by crystal violet staining based assay; details: dose 1-100 µM, time 24-72 hrs; how it was run: as §1
Acanthamoeba castellanii [6] = experiment: Anti-amoebic activity against Acanthamoeba castellanii ATCC 30010 cyst assessed as inhibition of excystation at >= 10 uM incubated for 72 hrs by crystal violet staining based assay
Acanthamoeba castellanii [7] = experiment: Anti-amoebic activity against Acanthamoeba castellanii ATCC 30010 trophozoites assessed as reduction in amoebic growth at 100 uM incubated for 24 to 72 hrs by crystal violet staining based assay; details: time 24-72 hrs
How it was run: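 Trophozoites scraped from steady-state PYG culture, 1000 cells per well in inhibitor-containing PYG, +25 °C, separate plates read at 24, 48, 72 h. Methanol fix, 0.1% crystal violet, 10% acetic acid elution, A590. Two experiments, ≥3 wells each. Unpaired t-test vs drug-free control at 72 h.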

Acanthamoeba castellanii [8] = experiment: Anti-amoebic activity against Acanthamoeba castellanii ATCC 30010 cyst assessed as reduction in cyst survival at 1 mM incubated for 24 to 72 hrs by crystal violet staining based assay; details: time 24-72 hrs
How it was run: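 Scraped PYG-grown cells, 1000 per well, exposed 24, 48 or 72 h at +25 °C. Medium-inhibitor solution then moved to new plates, topped with fresh medium, and held 5 days at +25 °C to allow excystation. Methanol fix, 0.1% crystal violet, 10% acetic acid, A590. Unpaired t-test vs control at 72 h.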

Acanthamoeba castellanii [9] = experiment: Anti-amoebic activity against Acanthamoeba castellanii ATCC 30010 cyst assessed as inhibition of excystation at 100 uM incubated for 72 hrs by crystal violet staining based assay
How it was run: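 Axenic culture in PYG medium at +25 °C, grown past peak density to induce encystment; 1000 cysts per well added to inhibitor diluted in PYG, incubated 72 h at +25 °C. Methanol fix, 0.1% crystal violet stain (remaining cysts washed off), dissolve in 10% acetic acid, absorbance 590 nm. Unpaired t-test vs drug-free control; 6 replicates.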

Acanthamoeba castellanii [10] = experiment: Anti-amoebic activity against Acanthamoeba castellanii ATCC 30010 cyst assessed as inhibition of excystation at >= 62.5 uM incubated for 72 hrs by crystal violet staining based assay
Acanthamoeba castellanii [11] = experiment: Anti-amoebic activity against Acanthamoeba castellanii ATCC 30010 trophozoites assessed as reduction in amoebic growth at 15.6 uM incubated for 24 to 72 hrs by crystal violet staining based assay; details: time 24-72 hrs; how it was run: as §1
Acanthamoeba castellanii [12] = experiment: Anti-amoebic activity against Acanthamoeba castellanii ATCC 30010 cyst assessed as reduction in cyst survival at 7.81 to 250 uM incubated for 24 to 72 hrs by crystal violet staining based assay; details: dose 7.81-250 µM, time 24-72 hrs; how it was run: as §2
Acanthamoeba castellanii [13] = experiment: Anti-amoebic activity against Acanthamoeba castellanii ATCC 30010 cyst assessed as reduction in cyst survival at >= 500 uM incubated for 24 to 72 hrs by crystal violet staining based assay; details: time 24-72 hrs; how it was run: as §2
Acanthamoeba castellanii [14] = experiment: Anti-amoebic activity against Acanthamoeba castellanii ATCC 30010 trophozoites assessed as reduction in amoebic growth at 100 nM incubated for 24 to 72 hrs by crystal violet staining based assay; details: time 24-72 hrs; how it was run: as §1
Acanthamoeba castellanii [15] = experiment: Anti-amoebic activity against Acanthamoeba castellanii ATCC 30010 cyst assessed as reduction in cyst survival at […] incubated for 24 to 72 hrs by crystal violet staining based assay; details: time 24-72 hrs; how it was run: as §2
Acanthamoeba castellanii [16] = experiment: Anti-amoebic activity against Acanthamoeba castellanii ATCC 30010 cyst assessed as inhibition of excystation at 10 uM incubated for 72 hrs by crystal violet staining based assay

For CCOc1ccc2nc(S(N)(=O)=O)sc2c1, the Activity (Acanthamoeba castellanii [1]) was “Active”, the Activity (Acanthamoeba castellanii [2]) was “Active” and the Activity (Acanthamoeba castellanii [3]) was “Active”.

For CCN[C@H]1CN(CCCOC)S(=O)(=O)c2sc(S(N)(=O)=O)cc21, the Activity (Acanthamoeba castellanii [4]) was “inactive”, the Activity (Acanthamoeba castellanii [5]) was “inactive” and the Activity (Acanthamoeba castellanii [6]) was “Active”.

CC(=O)Nc1nnc(S(N)(=O)=O)s1 was tested, and the Activity (Acanthamoeba castellanii [7]) was “Active”, the Activity (Acanthamoeba castellanii [8]) was “Active” and the Activity (Acanthamoeba castellanii [9]) was “Active”.

NN1CCN(NC(=S)S)CC1 was tested, and the Activity (Acanthamoeba castellanii [10]) was “Active”, the Activity (Acanthamoeba castellanii [11]) was “Active” and the Activity (Acanthamoeba castellanii [12]) was “inactive”. For the same molecule, the Activity (Acanthamoeba castellanii [13]) was “Active”.

With CCN[C@H]1C[C@H](C)S(=O)(=O)c2sc(S(N)(=O)=O)cc21 the Activity (Acanthamoeba castellanii [14]) was “Active”, the Activity (Acanthamoeba castellanii [15]) was “Active” and the Activity (Acanthamoeba castellanii [16]) was “Active”.
